# Screening results deposited in PubChem BioAssay by several laboratories.
# UPR XBP1 act = adaptive UPR (XBP1) activation; 330,000 tested, 0.33% active; activation, % at 20 µM; CHO-XBP1 luciferase reporter, IRE1-XBP1 UPR activation, luminescence; percent of tunicamycin response, DMSO as zero;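 active = versus positive control, 20 µM dose yields 30% or more activation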;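 also: 100% = tunicamycin at 10 µg/mL and 0% = DMSO only wells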
#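 incubation = overnight seeding at 37 °C, 6 h compound treatment at 37 °C | assay system = CHO-XBP1 cells stably carrying IRE1-XBP1-driven luciferase reporter | input = 1000 cells per well | detection = luciferase luminescence | dosing = single point, 20 µM final compound, 1% DMSO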
# B2AR ag = activates human beta-2 adrenergic receptor causing internalization; response, % (test concentration not listed); 340,000 tested, 0.43% active; Am2.2-beta2AR cells, FAP receptor internalization, flow cytometry; AID 504454;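 active = response above a set limit, near 3 SD of response in nonfluorescent compounds, cut at about 42% in these data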
# CHOP inh = inhibitors of CHOP induction in ER stress response. CHO-K1 CHOP-promoter luciferase, tunicamycin-induced, 15-18 h. inhibition, % at 10 µM. 220,000 tested, 3.8% active;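 active = compounds that reduced the stress-induced luciferase reporter signal by more than about 70% of percent inhibition, limit read from the data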;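 also: 0% = tunicamycin plus vehicle and 100% = wells without tunicamycin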
# Dynein transport = dynein cargo transport inhibition | 3617.4 mouse cells, GR-EGFP nuclear translocation imaging; test concentration mostly 20 µM; stimulated with dexamethasone, 1 µM; hits give low values | 220,000 tested, 0.47% active | z-score, hits read low;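 active = plate z-score of nuclear minus cytoplasmic receptor signal below a set negative limit, without overly bright fluorescence or cell loss, cut at about -3.5 in these data, passing the limit was not always enough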;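 also: z-score of nuclear minus cytoplasmic ring GR-EGFP intensity difference per well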
#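 Schedule: 48 h induction, then 1 h compound, then 30 min agonist, 37 °C. Buffer or medium: tetracycline-free induction medium containing charcoal-stripped FBS. Reagent: 1.0 µM final dexamethasone stimulus. Evaluation: nuclear versus cytoplasmic GR-EGFP signal, averaged per well. Signal: high-content fluorescence imaging after fixation.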
# pCIP destab = p/CIP protein destabilization | F442A p/CIP-EGFP cells, EGFP fluorescence, 16 h | 290,000 tested, 0.01% active | decrease of EGFP signal, % at 10 µM;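 active = EGFP signal decrease of at least 30% at 10 µM or well 3 SD below plate mean, unless failing retest; inactive = the rest, including hits failing retest or dose response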
# Target sequence (Q05BA5 1-1403): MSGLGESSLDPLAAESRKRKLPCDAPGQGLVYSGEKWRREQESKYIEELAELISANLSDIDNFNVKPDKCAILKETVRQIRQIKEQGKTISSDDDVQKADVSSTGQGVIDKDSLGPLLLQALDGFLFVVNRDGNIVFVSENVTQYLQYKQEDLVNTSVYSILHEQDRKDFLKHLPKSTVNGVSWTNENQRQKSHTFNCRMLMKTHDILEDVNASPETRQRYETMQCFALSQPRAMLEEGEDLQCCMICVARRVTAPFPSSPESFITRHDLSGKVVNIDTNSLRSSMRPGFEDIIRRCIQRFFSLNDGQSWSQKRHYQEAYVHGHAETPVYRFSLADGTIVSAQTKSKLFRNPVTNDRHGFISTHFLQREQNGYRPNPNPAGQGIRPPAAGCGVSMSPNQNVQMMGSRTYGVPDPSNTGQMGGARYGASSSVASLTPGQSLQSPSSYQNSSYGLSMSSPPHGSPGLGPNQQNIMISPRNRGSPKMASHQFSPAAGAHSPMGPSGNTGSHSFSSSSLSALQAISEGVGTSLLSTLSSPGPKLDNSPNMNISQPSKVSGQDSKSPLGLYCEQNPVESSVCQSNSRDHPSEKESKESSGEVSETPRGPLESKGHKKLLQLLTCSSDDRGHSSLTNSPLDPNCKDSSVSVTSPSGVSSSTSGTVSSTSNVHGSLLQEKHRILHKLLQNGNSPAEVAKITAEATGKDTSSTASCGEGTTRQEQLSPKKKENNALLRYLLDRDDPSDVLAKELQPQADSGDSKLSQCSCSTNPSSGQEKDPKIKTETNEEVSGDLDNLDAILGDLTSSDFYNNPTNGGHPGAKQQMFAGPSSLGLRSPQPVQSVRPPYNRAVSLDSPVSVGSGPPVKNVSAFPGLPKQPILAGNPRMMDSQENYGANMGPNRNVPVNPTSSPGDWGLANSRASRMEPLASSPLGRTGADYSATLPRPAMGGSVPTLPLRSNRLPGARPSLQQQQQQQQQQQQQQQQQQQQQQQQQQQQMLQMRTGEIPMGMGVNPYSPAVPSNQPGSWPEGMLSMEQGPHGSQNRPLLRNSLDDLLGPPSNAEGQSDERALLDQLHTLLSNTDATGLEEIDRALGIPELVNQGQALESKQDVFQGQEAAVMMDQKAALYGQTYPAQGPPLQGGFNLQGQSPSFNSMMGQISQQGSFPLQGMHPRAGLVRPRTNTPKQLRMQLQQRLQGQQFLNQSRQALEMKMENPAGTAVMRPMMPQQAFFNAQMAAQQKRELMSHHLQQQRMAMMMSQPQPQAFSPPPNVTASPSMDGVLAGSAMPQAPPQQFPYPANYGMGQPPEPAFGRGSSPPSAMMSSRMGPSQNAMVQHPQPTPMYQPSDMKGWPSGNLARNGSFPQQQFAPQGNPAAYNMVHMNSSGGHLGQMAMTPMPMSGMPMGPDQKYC
# UPR CHOP act = apoptotic UPR (CHOP) activation | CHO-CHOP luciferase reporter, luminescence; percent of tunicamycin response over DMSO baseline | activation, % at 10 µM | 330,000 tested, 0.34% active | AID 449763;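 active = at 10 µM dose, activation of 40% or more, normalized to positive control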;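 also: 100% = tunicamycin at 10 µg/mL and 0% = DMSO alone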
#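 Dosing – one dose, 10 µM in 0.5% DMSO · System – CHO-CHOP cells, stable luciferase reporter of PERK-eIF2a-CHOP signalling · Input – 500 cells/well · Control set – tunicamycin 10 µg/mL final as positive, DMSO-only wells as negative · Timing – 6 h compound treatment, 37 °C · Measure – % activation vs tunicamycin · Technique – luminescence read with Steady-Glo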
# Starred values were filed as active, the others as inactive; nt = not tested or not shown. Many of the other results were omitted from the sample, so hits are more common in it than they were.
SMILES,UPR XBP1 act,B2AR ag,CHOP inh,Dynein transport,pCIP destab,UPR CHOP act
CC(=O)c1cccc(NC(=O)/C=C/c2ccc([N+](=O)[O-])s2)c1,nt,-9,74*,-0.19,-18,nt
COc1ccc(NS(=O)(=O)c2c(C)[nH]c(=O)[nH]c2=O)cc1OC,-2,1,nt,nt,3,1
Cc1ccc(NC(=S)Nc2ccc(Cl)c(Cl)c2)c(OC(F)F)c1,0,19,82*,-1.5,2,3
CCN(CC)c1ccc(NC(=O)c2cnc3ccccn3c2=O)c(C)c1,6,21,81*,0.42,-9,3
CCc1ccc2oc(-c3cc(N)ccc3Cl)nc2c1,-5,10,26,-0.59,1,-4
COc1ccc(C2(C(=O)NCC3CCCO3)CCOCC2)cc1 (stereo unspecified),0,-13,11,-0.52,-13,0
O=S(=O)(/C=C/c1ccccc1)NCc1ccccc1Cl,3,67*,5,-1.3,-2,6
CC(NC(=O)C(=O)NCCC1=CCCCC1)c1ccccc1 (stereo unspecified),2,8,95*,-0.52,-7,2
CC(C)=C1C2CCC1C1C(=O)N(NC(=O)COc3ccc(C(C)(C)C)cc3)C(=O)C21 (stereo unspecified),0,3,92*,-1.6,-1,2
COc1ccc(NC(=O)c2cccs2)cc1,2,-14,-12,-0.6,-6,3
CCCCNC(=O)Cn1c(=O)oc2cc(S(=O)(=O)N3CC(C)CC(C)C3)ccc21 (stereo unspecified),0,11,94*,0.74,3,-2
N#CCOc1coc(CN2CCN(c3ccccc3)CC2)cc1=O,-8,12,nt,nt,-7,1
CCCCCN=C(N)N/N=C/c1c[nH]c2ccc(OC)cc12,-3,47*,nt,nt,nt,18
COc1ccc(Cl)cc1NC(=O)c1nc2nc(C)cc(C(F)F)n2n1,1,-19,74*,-0.1,-2,1
C=CCc1cc(C=O)cc(OC)c1OCc1ccc(Cl)cc1,-3,8,-9,0.55,-3,0
CCc1ccccc1NC(=O)CNC(=O)CNC(=O)Cc1ccccc1,-1,1,nt,nt,nt,0
COc1ccc(C(c2c[nH]c3ccccc23)c2c[nH]c3ccccc23)cc1O,-1,0,75*,0.55,-7,2
Cc1ccc(/C=N/c2sc3c(c2C#N)CCCCC3)o1,-7,9,77*,0.89,3,-1
Cc1ccc2c(c1)c1c(n2CC(O)Cn2nc(C)c(Br)c2C)C(=O)CCC1 (stereo unspecified),-9,15,72*,2.4,-14,-1
CCc1ccc2nc(NC(=O)c3ccc(N4C(=O)CCC4=O)cc3)sc2c1,-1,-3,80*,-0.58,1,5
COCCCNC(=O)Cn1c(=O)oc2cc(S(=O)(=O)N3CC(C)CC(C)C3)ccc21 (stereo unspecified),-8,0,nt,nt,11,0
CC1(C)C(=O)N(c2ccccc2)C(=O)c2ccccc21,0,3,nt,nt,nt,0
Cc1ccc(NC(=O)CSc2nnc3c(n2)[nH]c2ccccc23)cc1,-6,0,nt,nt,-3,1
Cc1c(-c2nc(N)nc(Nc3ccccc3F)n2)oc2ccccc12,12,3,71*,0.42,-76,6
O=C1c2cccc3c(N4CCCCC4)ccc(c23)C(=O)N1c1cccc(O)c1,-3,-154,72*,1.7,-670,3
SMILES,UPR XBP1 act,B2AR ag,CHOP inh,Dynein transport,pCIP destab,UPR CHOP act
CCCc1ccc(C2=Nn3c(nnc3C(C)C)SC2)cc1,7,66*,nt,nt,-16,-1
Cc1nc(-c2ccncc2)sc1C(=O)Nc1ccc(Cl)cc1,-2,0,8,0.037,-7,0
Cc1ccc([C@@H]2[C@@H]3C(=O)N(C)C(=O)[C@@H]3[C@]3(Cc4ccccc4)C(=O)N(Cc4ccccc4)CC(=O)N23)o1,4,-1,nt,nt,4,0
CCc1nc(-c2ccc(-c3ccc(OC)cc3)nc2OC)no1,5,0,77*,1.4,6,3
CC(C)CCNC(=O)CCc1nnc(COc2ccccc2)o1,nt,-1,4,0.22,-7,nt
CCOc1ccc(OCCSc2nc3ccccc3[nH]2)cc1,-2,-7,36,0.83,-3,-2
